In ChEMBL document CHEMBL1772955, “Synthesis, metabolic stability and antiviral evaluation of various alkoxyalkyl esters of cidofovir and 9-(S)-[3-hydroxy-2-(phosphonomethoxy)propyl]adenine” (Bioorg Med Chem, 2011):

Tests used:
[1] = Selectivity index, ratio of CC50 for human HFF cells to EC50 for Vaccinia virus Copenhagen; type: toxicity, cell-based; settings: read-out: Ratio CC50/EC50
[2] = tested on: Vaccinia virus; assay: Antiviral activity against Vaccinia virus Copenhagen infected in human HFF cells after 3 days by plaque reduction assay; type: functional, organism-based; settings: Orthopoxvirus vaccinia, 72 h
[3] = Selectivity index, ratio of CC50 for human HFF cells to EC50 for Cowpox virus (Brighton Red); type: toxicity, cell-based; settings: read-out: Ratio CC50/EC50
[4] = Antiviral activity against Cowpox virus (Brighton Red) infected in human HFF cells after 3 days by plaque reduction assay; type: functional, cell-based; settings: 72 h
[5] = tested on: Liver; assay: Metabolic stability in human liver S9 fraction assessed as compound degradation at 10 uM after 90 mins by HPLC/MS/MS; type: ADME, subcellular; settings: s9, 1.5 h
Method in brief: (§1)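 Liver S9 fraction at 3 mg/mL protein in phosphate buffer, test article 1 μM or 10 μM final; 2 min equilibration at 37 °C, then reaction started with 1x NADPH regeneration system. Samples taken from time zero to 90 min into 1% ammonium hydroxide in N-propyl alcohol. Analysed by C8 HPLC with water/isopropyl alcohol (0.1% formic acid) gradient and ESI-MS. 7-Ethoxycoumarin run as positive control.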

[6] = Metabolic stability in human liver S9 fraction assessed as compound remaining at 1 uM after 90 mins by HPLC/MS/MS; type: ADME, subcellular; settings: read-out: Stability
Method in brief: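 Liver S9 (human or monkey, 3 mg/mL protein, phosphate buffer) with test article at 1 or 10 μM final, pre-equilibrated about 2 min at 37 °C. Started with 1x NADPH regeneration system, sampled 0-90 min into 1% NH4OH in n-propanol. Held cold ≥48 h, centrifuged, C8 LC (water/isopropanol, 0.1% formic acid) with ESI-MS; 7-ethoxycoumarin as activity control.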

[7] = tested on: BSC-1; assay: (§2) Cytotoxicity against african green monkey BSC1 cells after 2 to 4 hrs by MTS assay; type: cell-based; settings: chlorocebus aethiops, bsc-1
Method in brief: (§3)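 BSC-1 cells (5000 per reaction) mixed with serial compound dilutions in DMEM/2% Fetal Clone II, without virus. At the set time point, MTS reagent added for 2-4 h and OD490 read. Viability taken relative to untreated cells; CC50 from concentration versus % viability plot.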

[8] = tested on: Ectromelia virus Moscow; assay: Antiviral activity against Ectromelia virus Moscow infected in african green monkey BSC1 cells after 4 to 5 days by plaque reduction assay; type: functional, organism-based; settings: BSC-1
[9] = Selectivity index, ratio of CC50 for african green monkey BSC1 cells to EC50 for Ectromelia virus Moscow; type: toxicity, cell-based, BSC-1; settings: read-out: Ratio CC50/EC50
[10] = tested on: Liver; assay: Metabolic stability in human liver S9 fraction assessed as compound degradation at 1 uM after 90 mins by HPLC/MS/MS; type: ADME, subcellular; settings: s9, 1.5 h; method in brief: as §1
[11] = tested on: HFF; assay: Cytotoxicity against human HFF cells assessed as reduction in cell viability after 7 days by neutral red uptake assay; type: cell-based; settings: 168 h
Method in brief: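 Uninfected HFF cells seeded at 2.5×10^4/well and grown 24 h to monolayer. Medium replaced by MEM/2% FBS containing graded compound concentrations; 7 d incubation. Cells stained with 0.01% neutral red, absorbance at 540 nm; CC50 interpolated as 50% viability loss.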

[12] = as §2; type: cell-based, BSC-1; settings: chlorocebus aethiops, BSC1 cells; method in brief: as §3
[13] = tested on: Liver; type: ADME, subcellular, S9 fraction; settings: rat, s9, 1.5 h, 1 µM
[14] = tested on: Liver; type: ADME, subcellular, Cavia porcellus, S9 fraction; settings: guinea pig, s9, 1.5 h, 1 µM
[15] = tested on: Liver; assay: Metabolic stability in human liver S9 fraction assessed as compound disappearance at 1 uM after 90 mins by HPLC/MS/MS; type: ADME, subcellular; settings: s9, 1.5 h; method in brief: as §1
[16] = tested on: Liver; type: ADME, subcellular, Cavia porcellus, S9 fraction; settings: guinea pig, s9, 1.5 h, 10 µM
[17] = tested on: Liver; type: ADME, subcellular, S9 fraction; settings: rat, s9, 1.5 h, 10 µM
[18] = tested on: Liver; assay: Metabolic stability in human liver S9 fraction assessed as compound disappearance at 10 uM after 90 mins by HPLC/MS/MS; type: ADME, subcellular; settings: s9, 1.5 h; method in brief: as §1

Row | SMILES | selectivity ratio [1] | EC50 [2] | selectivity ratio [3] | EC50 [4] | Stability [5] | remaining at 1.5 h, 1 µM [6] | CC50 [7] | EC50 [8] | selectivity ratio [9] | Stability [10] | CC50 [11] | CC50 [12] | Stability [13] | Stability [14] | Stability [15] | Stability [16] | Stability [17] | Stability [18]
1 | CC(C)CCCCCCCCCCCCCCOCCCOP(=O)(O)CO[C@H](CO)Cn1cnc2c(N)ncnc21 | 285 | 40 nM | 285 | 40 nM | Stable | 91.3% | 11.7 µM | 44 nM | 266 | Stable | 11.4 µM | – | – | – | – | – | – | –
2 | CC(C)CCCCCCCCCCCCCCOCCCOP(=O)(O)CO[C@H](CO)Cn1ccc(N)nc1=O | 75 | 200 nM | 150 | 100 nM | – | – | 78 µM | 43 nM | 1810 | – | 15 µM | – | – | – | – | – | – | –
3 | Nc1ccn(C[C@@H](CO)OCP(=O)(O)OCCCOCCCCCCCCCCCCCCC2CC2)c(=O)n1 | 187 | 300 nM | 112 | 500 nM | – | 88% | 74 µM | 740 nM | 100 | – | 56 µM | – | – | – | – | – | – | –
4 | CCCCCCCCCCCCCCCCCCOC[C@@H](COP(=O)(O)CO[C@H](CO)Cn1ccc(N)nc1=O)OCc1ccccc1 | 118 | 400 nM | 157 | 300 nM | – | 92.3% | – | 30 nM | 1100 | – | 47 µM | 35 µM | – | – | – | – | – | –
5 | CC(C)CCCCCCCCCCCCOCCCOP(=O)(O)CO[C@H](CO)Cn1ccc(N)nc1=O | 123 | 300 nM | 123 | 300 nM | – | – | 82 µM | 390 nM | 210 | – | 37 µM | – | – | – | – | – | – | –
6 | CC(C)CCCCCCCCCCCOCCCOP(=O)(O)CO[C@H](CO)Cn1ccc(N)nc1=O | 44 | 1000 nM | 55 | 800 nM | – | – | 82 µM | 350 nM | 234 | – | 44 µM | – | – | – | – | – | – | –
7 | C=CCCCCCCCCCCCCCCOCCOP(=O)(O)CO[C@H](CO)Cn1cnc2c(N)ncnc21 | 85 | 20 nM | 85 | 20 nM | Unstable | – | 2.32 µM | 320 nM | 7.2 | Unstable | 1.7 µM | – | – | – | – | – | – | –
8 | CCCCCCCCCCCCCCCCOCCOP(=O)(O)CO[C@H](CO)Cn1cnc2c(N)ncnc21 | 156 | 90 nM | 156 | 90 nM | – | – | 40.5 µM | 140 nM | 289 | – | 14 µM | – | – | – | – | – | – | –
9 | CC(C)CCCCCCCCCCCCCCOCCOP(=O)(O)CO[C@H](CO)Cn1cnc2c(N)ncnc21 | 250 | 10 nM | 250 | 10 nM | – | – | 59.6 µM | 10 nM | 5960 | – | 2.5 µM | – | – | – | – | – | – | –
10 | CCCCCCCCCCCCCCCCOCCCOP(=O)(O)CO[C@H](CO)Cn1cnc2c(N)ncnc21 | 280 | – | 140 | 20 nM | Stable | – | 84.7 µM | 66 nM | 1280 | Stable | 2.8 µM | – | – | – | – | – | – | –
11 | CCCCCCCCCCCCCCCCOCCCOP(=O)(O)CO[C@H](CO)Cn1ccc(N)nc1=O [BRINCIDOFOVIR] | 313 | – | 125 | 200 nM | – | 83.3% | 25.3 µM | 125 nM | 202 | – | 25 µM | – | Stable | Stable | Stable | Stable | Stable | Stable
